# Assay results: ChEMBL document CHEMBL4406845, “Synthesis of benzotriazoles derivatives and their dual potential as α-amylase and α-glucosidase inhibitors in vitro: Structure-activity relationship, molecular docking, and kinetic studies” (Eur J Med Chem, 2019)
# pIC50: −log10 of the molar value.
# Legend:
# [1] = test system: COc1ccc(C(=O)Cn2nnc3cc(C)c(C)cc32)cc1; assay: (§1) Competitive inhibition of alpha-amylase (unknown origin) assessed as substrate Vmax using p-nitrophenyl-R-D-maltoside as substrate incubated for 30 mins by ELISA-based Lineweaver-burk plot analysis; details: Homo sapiens
# How it was run: (§2)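 Kinetics: inhibitor at 0.0625, 0.125, 0.3 and 0.4 mM crossed with p-nitrophenyl-R-D-maltoside at 0.1, 0.2, 0.4, 0.8 and 1.0 mM. Enzyme dissolved in deionized water, 0.2 mg/mL per well. PIPES buffer, pH 7.0, 30 min at 25 °C. Absorbance read on a plate reader. Vmax, Km, AICc and R² obtained by enzyme-kinetic graph fitting.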
# [2] = test system: COc1ccc(C(=O)n2nnc3ccccc32)cc1; assay: as §1; details: Homo sapiens; how it was run: as §2
# [3] = test system: Cc1cc2nnn(CC(=O)c3ccc(Cl)c(Cl)c3)c2cc1C; assay: as §1; details: Homo sapiens; how it was run: as §2
# [4] = test system: Cc1cc2nnn(CC(=O)c3ccc(Cl)cc3)c2cc1C; assay: as §1; details: Homo sapiens; how it was run: as §2
# [5] = test system: O=C(Cn1nnc2ccccc21)c1ccc(Cl)cc1; assay: as §1; details: Homo sapiens; how it was run: as §2
# [6] = test system: O=C(Cn1nnc2ccccc21)c1cccc(Br)c1; assay: as §1; details: Homo sapiens; how it was run: as §2
# [7] = test system: O=C(c1ccc(F)cc1)n1nnc2ccccc21; assay: as §1; details: Homo sapiens; how it was run: as §2
# [8] = test system: O=C(c1ccc([N+](=O)[O-])cc1)n1nnc2ccccc21; assay: as §1; details: Homo sapiens; how it was run: as §2
# [9] = test system: O=C(c1cccc(Cl)c1)n1nnc2cc(Cl)c(Cl)cc21; assay: as §1; details: Homo sapiens; how it was run: as §2
# [10] = test system: COc1ccc(C(=O)Cn2nnc3cc(C)c(C)cc32)cc1; assay: (§3) Competitive inhibition of alpha-amylase (unknown origin) assessed as substrate Km using p-nitrophenyl-R-D-maltoside as substrate incubated for 30 mins by ELISA-based Lineweaver-burk plot analysis; details: Homo sapiens; how it was run: as §2
# [11] = test system: COc1ccc(C(=O)n2nnc3ccccc32)cc1; assay: as §3; details: Homo sapiens; how it was run: as §2
# [12] = test system: Cc1cc2nnn(CC(=O)c3ccc(Cl)c(Cl)c3)c2cc1C; assay: as §3; details: Homo sapiens; how it was run: as §2
# [13] = test system: Cc1cc2nnn(CC(=O)c3ccc(Cl)cc3)c2cc1C; assay: as §3; details: Homo sapiens; how it was run: as §2
# [14] = test system: O=C(Cn1nnc2ccccc21)c1ccc(Cl)cc1; assay: as §3; details: Homo sapiens; how it was run: as §2
# [15] = test system: O=C(Cn1nnc2ccccc21)c1cccc(Br)c1; assay: as §3; details: Homo sapiens; how it was run: as §2
# [16] = test system: O=C(c1ccc(F)cc1)n1nnc2ccccc21; assay: as §3; details: Homo sapiens; how it was run: as §2
# [17] = test system: O=C(c1ccc([N+](=O)[O-])cc1)n1nnc2ccccc21; assay: as §3; details: Homo sapiens; how it was run: as §2
# [18] = test system: O=C(c1cccc(Cl)c1)n1nnc2cc(Cl)c(Cl)cc21; assay: as §3; details: Homo sapiens; how it was run: as §2
# Alpha amylase = biological target: T1, Alpha amylase (Homo sapiens, UniProt P0DUB6); assay: Inhibition of alpha-amylase (unknown origin) using starch as substrate preincubated for 10 mins followed by substrate addition and measured after 10 mins by dinitrosalicylic acid reagent based assay
# T1 sequence (P0DUB6 whole entry): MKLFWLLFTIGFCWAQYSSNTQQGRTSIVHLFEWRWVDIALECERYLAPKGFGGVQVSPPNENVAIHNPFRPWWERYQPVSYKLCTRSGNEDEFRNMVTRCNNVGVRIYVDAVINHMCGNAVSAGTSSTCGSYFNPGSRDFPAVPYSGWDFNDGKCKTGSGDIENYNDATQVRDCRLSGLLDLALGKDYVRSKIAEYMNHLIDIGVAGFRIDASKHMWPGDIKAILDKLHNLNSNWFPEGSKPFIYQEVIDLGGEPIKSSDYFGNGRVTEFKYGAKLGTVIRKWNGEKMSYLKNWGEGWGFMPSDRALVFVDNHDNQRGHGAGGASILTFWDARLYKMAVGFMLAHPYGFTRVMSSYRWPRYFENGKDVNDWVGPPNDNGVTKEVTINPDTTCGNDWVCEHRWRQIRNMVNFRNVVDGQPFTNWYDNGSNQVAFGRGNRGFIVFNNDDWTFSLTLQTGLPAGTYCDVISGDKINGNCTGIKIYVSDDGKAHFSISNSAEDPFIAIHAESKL
# Alpha glucosidase = Alpha glucosidase (Homo sapiens, UniProt O43451+P10253+P14410+Q2M2H8); assay: Inhibition of alpha-glucosidase (unknown origin); assay type: protein assay
# [19] = test system: CCCCOc1ccc(C(=O)n2nnc3ccccc32)cc1; assay: (§4) Non-competitive inhibition of alpha-glucosidase (unknown origin) assessed as substrate Vmax using p-nitrophenyl-R-D-maltoside as substrate incubated for 30 mins at 1 min interval by ELISA-based Lineweaver-burk plot analysis; assay type: protein assay; details: Homo sapiens
# [20] = test system: COc1ccc(C(=O)Cn2nnc3cc(C)c(C)cc32)cc1; assay: as §4; assay type: protein assay; details: Homo sapiens
# [21] = test system: Cc1cc(C(=O)n2nnc3ccccc32)cc(C)c1C; assay: as §4; assay type: protein assay; details: Homo sapiens
# [22] = test system: Cc1cc2nnn(C(=O)c3ccccc3)c2cc1C; assay: as §4; assay type: protein assay; details: Homo sapiens
# [23] = test system: Cc1ccc(C(=O)n2nnc3cc(Cl)c(Cl)cc32)cc1C; assay: as §4; assay type: protein assay; details: Homo sapiens
# [24] = test system: O=C(Cn1nnc2ccccc21)c1cccc([N+](=O)[O-])c1; assay: as §4; assay type: protein assay; details: Homo sapiens
# [25] = test system: O=C(Cn1nnc2ccccc21)c1ccccc1O; assay: as §4; assay type: protein assay; details: Homo sapiens
# [26] = test system: O=C(c1ccc(Br)cc1)n1nnc2ccccc21; assay: as §4; assay type: protein assay; details: Homo sapiens
# [27] = test system: O=C(c1cccc(Cl)c1)n1nnc2cc(Cl)c(Cl)cc21; assay: as §4; assay type: protein assay; details: Homo sapiens
# [28] = test system: CCCCOc1ccc(C(=O)n2nnc3ccccc32)cc1; assay: (§5) Non-competitive inhibition of alpha-glucosidase (unknown origin) assessed as substrate Km using p-nitrophenyl-R-D-maltoside as substrate incubated for 30 mins at 1 min interval by ELISA-based Lineweaver-burk plot analysis; assay type: protein assay; details: Homo sapiens
# [29] = test system: COc1ccc(C(=O)Cn2nnc3cc(C)c(C)cc32)cc1; assay: as §5; assay type: protein assay; details: Homo sapiens
# [30] = test system: Cc1cc(C(=O)n2nnc3ccccc32)cc(C)c1C; assay: as §5; assay type: protein assay; details: Homo sapiens
# [31] = test system: Cc1cc2nnn(C(=O)c3ccccc3)c2cc1C; assay: as §5; assay type: protein assay; details: Homo sapiens
# [32] = test system: Cc1ccc(C(=O)n2nnc3cc(Cl)c(Cl)cc32)cc1C; assay: as §5; assay type: protein assay; details: Homo sapiens
# [33] = test system: O=C(Cn1nnc2ccccc21)c1cccc([N+](=O)[O-])c1; assay: as §5; assay type: protein assay; details: Homo sapiens
# [34] = test system: O=C(Cn1nnc2ccccc21)c1ccccc1O; assay: as §5; assay type: protein assay; details: Homo sapiens
# [35] = test system: O=C(c1ccc(Br)cc1)n1nnc2ccccc21; assay: as §5; assay type: protein assay; details: Homo sapiens
# [36] = test system: O=C(c1cccc(Cl)c1)n1nnc2cc(Cl)c(Cl)cc21; assay: as §5; assay type: protein assay; details: Homo sapiens
Molecule,IC50 (Alpha amylase) [µM],IC50 (Alpha glucosidase) [µM],pIC50 (Alpha amylase),pIC50 (Alpha glucosidase),further results
Alpha amylase (Homo sapiens) (from UniProt P0DUB6),,,,,Vmax [1]: 505 µM/min; Vmax [2]: 554 µM/min; Vmax [3]: 593 µM/min; Vmax [4]: 514 µM/min; Vmax [5]: 527 µM/min; Vmax [6]: 512 µM/min; Vmax [7]: 522 µM/min; Vmax [8]: 512 µM/min; Vmax [9]: 514 µM/min; Km [10]: 200 µM; Km [11]: 210 µM; Km [12]: 240 µM; Km [13]: 180 µM; Km [14]: 200 µM; Km [15]: 210 µM; Km [16]: 190 µM; Km [17]: 200 µM; Km [18]: 200 µM
O=C(Cn1nnc2ccccc21)c1cccc([N+](=O)[O-])c1,4.02,4,,,
Cc1cc(C(=O)n2nnc3ccccc32)ccc1[N+](=O)[O-],4.08,4.1,,,
Cc1ccc(C(=O)n2nnc3cc(Cl)c(Cl)cc32)cc1C,3.66,3.82,,,
O=C(c1ccc(F)cc1)n1nnc2ccccc21,2.8,2.82,,,
COc1ccccc1C(=O)n1nnc2ccccc21,4.77,4.79,,,
Cc1cccc(C(=O)n2nnc3ccccc32)c1,4.3,4.42,,,
O=C(Cn1nnc2ccccc21)c1ccc(Br)cc1,,,5.36 to 5.56,5.36 to 5.55,
O=C(c1cccc(Cl)c1)n1nnc2cc(Cl)c(Cl)cc21,2.99,3,,,
Cc1cc2nnn(CC(=O)c3ccccc3)c2cc1C,3.53,3.41,,,
O=C(Cn1nnc2ccccc21)c1cccc(Cl)c1Cl,3.51,3.47,,,
O=C(c1ccccc1)n1nnc2ccccc21,5.38,5.29,,,
O=C(Cn1nnc2ccccc21)c1ccccc1O,4.9,4.87,,,
O=C(Cn1nnc2ccccc21)c1ccc(Cl)cc1,2.41,2.5,,,
Cc1cc(C(=O)n2nnc3ccccc32)cc(C)c1C,4.12,4.23,,,
COc1ccc(C(=O)n2nnc3ccccc32)cc1,2.98,2.99,,,
COc1ccc(C(=O)Cn2nnc3ccccc32)cc1,4.42,4.5,,,
O=C(c1ccc([N+](=O)[O-])cc1)n1nnc2ccccc21,2.92,2.97,,,

Molecule,IC50 (Alpha amylase) [µM],IC50 (Alpha glucosidase) [µM],pIC50 (Alpha amylase),pIC50 (Alpha glucosidase),further results
O=C(c1ccccc1)n1nnc2cc(Cl)c(Cl)cc21,3.66,3.7,,,
O=C(Cn1nnc2ccccc21)c1ccccc1,4.89,4.91,,,
O=C(c1ccc(F)c(F)c1Cl)n1nnc2ccccc21,5.72,5.63,,,
Alpha glucosidase (Homo sapiens) (from UniProt O43451+P10253+P14410+Q2M2H8),,,,,Vmax [19]: 621 µM/min; Vmax [20]: 620 µM/min; Vmax [21]: 612 µM/min; Vmax [22]: 602 µM/min; Vmax [23]: 620 µM/min; Vmax [24]: 618 µM/min; Vmax [25]: 601 µM/min; Vmax [26]: 612 µM/min; Vmax [27]: 620 µM/min; Km [28]: 240 µM; Km [29]: 210 µM; Km [30]: 200 µM; Km [31]: 200 µM; Km [32]: 240 µM; Km [33]: 260 µM; Km [34]: 250 µM; Km [35]: 200 µM; Km [36]: 250 µM
Cc1ccc(C(=O)n2nnc3ccccc32)cc1C,4.73,4.8,,,
O=C(c1c(F)cccc1F)n1nnc2ccccc21,5,5.23,,,
Nc1cc(C(=O)n2nnc3ccccc32)ccc1Cl,4.28,4.32,,,
Cc1cc2nnn(CC(=O)c3ccc(Cl)cc3)c2cc1C,2.12,2.21,,,
Cc1ccc(C(=O)Cn2nnc3ccccc32)cc1,4.56,4.78,,,
O=C(Cn1nnc2ccccc21)c1ccc(Cl)c(Cl)c1,3.89,3.9,,,
O=C(Cn1nnc2ccccc21)c1ccc(-c2ccccc2)cc1,4.92,4.98,,,
CCCCOc1ccc(C(=O)n2nnc3ccccc32)cc1,5.4,5.6,,,
O=C(c1ccc(Br)cc1)n1nnc2ccccc21,3.13,3.2,,,
Cc1cc2nnn(CC(=O)c3ccc(Cl)c(Cl)c3)c2cc1C,2,2.04,,,
COc1ccc(C(=O)Cn2nnc3cc(C)c(C)cc32)cc1,2.51,2.6,,,
Cc1cc2nnn(CC(=O)c3ccccc3O)c2cc1C,3.21,3.3,,,
O=C(Cn1nnc2ccccc21)c1cccc(Br)c1,,,5.36,5.36,
Cc1cc2nnn(C(=O)c3ccccc3)c2cc1C,3.32,3.4,,,
